The values below come from ChEMBL document CHEMBL2046349, “Synthesis of pacidamycin analogues via an Ugi-multicomponent reaction” (Bioorg Med Chem Lett, 2012).

Values after ≈ are worked out from the molar mass of the structure shown.

In test [1] the test system is Pseudomonas aeruginosa. The experiment in a line: Antimicrobial activity against Pseudomonas aeruginosa PAO1 incubated at 35 degC for 20 hrs by microdilution broth method. Format: functional. As to conditions: PAO1, 20 h. The essentials:
(§1)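 Broth microdilution per NCCLS in cation-adjusted Mueller-Hinton broth. Each compound serially diluted two-fold, and each […] inoculated at 5×10^4 CFU per 0.1 mL well. Plates incubated 35 °C for 20 h, then MIC scored.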
A general note: Broth dilution looks for growth in wells or tubes with falling amounts of substance.

For test [2], the system named is Pseudomonas aeruginosa. The experiment in a line: Antimicrobial activity against Pseudomonas aeruginosa ATCC 25619 incubated at 35 degC for 20 hrs by microdilution broth method. Format: functional. Conditions: ATCC 25619, 20 h. In outline:
as §1

For test [3], the system named is Pseudomonas aeruginosa. Description: Antimicrobial activity against Pseudomonas aeruginosa YYI65 (deltamexB) incubated at 35 degC for 20 hrs by microdilution broth method. Conditions: YYI65, 20 h. It counts as functional. In outline: as §1
Test [4] deals with T1, Phospho-N-acetylmuramoyl-pentapeptide-transferase (Staphylococcus aureus, UniProt P0C1R8).
T1 sequence (P0C1R8 whole entry): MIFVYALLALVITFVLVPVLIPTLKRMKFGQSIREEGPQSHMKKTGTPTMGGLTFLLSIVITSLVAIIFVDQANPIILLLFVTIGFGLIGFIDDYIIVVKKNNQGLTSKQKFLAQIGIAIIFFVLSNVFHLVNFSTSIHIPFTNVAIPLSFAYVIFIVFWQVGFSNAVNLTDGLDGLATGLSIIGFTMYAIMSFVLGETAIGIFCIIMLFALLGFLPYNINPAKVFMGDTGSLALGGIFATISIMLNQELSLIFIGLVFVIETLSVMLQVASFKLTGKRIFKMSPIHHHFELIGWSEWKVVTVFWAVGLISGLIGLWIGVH
Description: Inhibition of Staphylococcus aureus MraY using UDP-MurNAc-dansylpentapeptide substrate assessed as formation of dansylated lipid I incubated for 3 to 4 hrs by fluorometric assay. In outline:
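Purified S. aureus MraY with UDP-MurNAc-dansylpentapeptide as substrate. Dansylated lipid I formation followed as fluorescence enhancement at ex 355 nm / em 535 nm. IC50 reported.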

The subject of test [5] is Pseudomonas aeruginosa. Description: Antimicrobial activity against Pseudomonas aeruginosa SR 27156 incubated at 35 degC for 20 hrs by microdilution broth method. Format: functional. As to conditions: SR 27156, 20 h. The essentials: as §1

As to `C[C@H](N)C(=O)N(C)[C@@H](C)[C@H](NC(=O)[C@H](C)NC(=O)N[C@@H](Cc1c[nH]c2ccccc12)C(=O)O)C(=O)N/C=C1\O[C@@H](n2ccc(=O)[nH]c2=O)[C@H](O)[C@@H]1O`, the MIC in the test with Pseudomonas aeruginosa [1] amounted to 32 µg/mL (≈ 44 µM); against Pseudomonas aeruginosa [2], 16 µg/mL (≈ 22 µM); in the test with Pseudomonas aeruginosa [3], 8 µg/mL (≈ 11 µM); in the test on Pseudomonas aeruginosa [5] it was 16 µg/mL (≈ 22 µM). Further, in test [4], the IC50 was found to be 42 nM.
With `C[C@H](N)C(=O)N(C)[C@@H](C)[C@@H](NC(=O)[C@H](C)NC(=O)N[C@@H](Cc1c[nH]c2ccccc12)C(=O)O)C(=O)N/C=C1\O[C@@H](n2ccc(=O)[nH]c2=O)[C@H](O)[C@@H]1O`, the MIC with Pseudomonas aeruginosa [1], in the test with Pseudomonas aeruginosa [2], with Pseudomonas aeruginosa [3] and against Pseudomonas aeruginosa [5] was more than 32 µg/mL each time. In test [4], the IC50 turned out to be 4000 nM.
As for `C[C@H](NC(=O)N[C@@H](Cc1c[nH]c2ccccc12)C(=O)O)C(=O)N[C@H](C(=O)N/C=C1\O[C@@H](n2ccc(=O)[nH]c2=O)[C@H](O)[C@@H]1O)[C@H](C)N(C)C(=O)[C@H](Cc1cccc(O)c1)NC(=O)CN`, the MIC in the test on Pseudomonas aeruginosa [1] was more than 32 µg/mL; in the test on Pseudomonas aeruginosa [2] it was 32 µg/mL (≈ 36.5 µM); in the test with Pseudomonas aeruginosa [3] it was 16 µg/mL (≈ 18.2 µM); against Pseudomonas aeruginosa [5], 16 µg/mL (≈ 18.2 µM). Besides, the IC50 in test [4] is 22 nM.
As for `C[C@H](NC(=O)N[C@@H](Cc1c[nH]c2ccccc12)C(=O)O)C(=O)N[C@H](C(=O)N/C=C1\O[C@@H](n2ccc(=O)[nH]c2=O)[C@H](O)[C@@H]1O)[C@H](C)N(C)C(=O)[C@H](Cc1ccc(O)cc1)NC(=O)CN`, the MIC in the test on Pseudomonas aeruginosa [1], with Pseudomonas aeruginosa [2], against Pseudomonas aeruginosa [3] and in the test on Pseudomonas aeruginosa [5] was more than 32 µg/mL in each case. Also, in test [4], the half-inhibitory concentration (IC50) was determined as 4000 nM.
As for `C[C@H](NC(=O)N[C@@H](Cc1c[nH]c2ccccc12)C(=O)O)C(=O)N[C@H](C(=O)N/C=C1\O[C@@H](n2ccc(=O)[nH]c2=O)[C@H](O)[C@@H]1O)[C@H](C)N(C)C(=O)CN`, the MIC against Pseudomonas aeruginosa [1], in the test with Pseudomonas aeruginosa [2], with Pseudomonas aeruginosa [3] and in the test on Pseudomonas aeruginosa [5] was more than 32 µg/mL each time. Also, the IC50 in test [4] was 65 nM.
Consider `C[C@H](NC(=O)N[C@@H](Cc1c[nH]c2ccccc12)C(=O)O)C(=O)N[C@@H](C(=O)N/C=C1\O[C@@H](n2ccc(=O)[nH]c2=O)[C@H](O)[C@@H]1O)[C@H](C)N(C)C(=O)[C@H](Cc1cccc(O)c1)NC(=O)CN`, for which the MIC against Pseudomonas aeruginosa [1], in the test with Pseudomonas aeruginosa [2], in the test with Pseudomonas aeruginosa [3] and against Pseudomonas aeruginosa [5] was more than 32 µg/mL in each case. The IC50 in test [4] was determined as 650 nM.
Consider `C[C@H](NC(=O)N[C@@H](Cc1c[nH]c2ccccc12)C(=O)O)C(=O)N[C@@H](C(=O)N/C=C1\O[C@@H](n2ccc(=O)[nH]c2=O)[C@H](O)[C@@H]1O)[C@H](C)N(C)C(=O)[C@@H](Cc1cccc(O)c1)NC(=O)CN`, for which the MIC against Pseudomonas aeruginosa [1], with Pseudomonas aeruginosa [2], against Pseudomonas aeruginosa [3] and in the test with Pseudomonas aeruginosa [5] was more than 32 µg/mL throughout. Also, the IC50 in test [4] is 8900 nM.
For `C[C@H](N)C(=O)N(C)[C@@H](C)[C@H](NC(=O)[C@H](C)NC(=O)N[C@@H](Cc1c[nH]c2ccccc12)C(=O)O)C(=O)N/C=C1/C[C@@H](O)[C@H](n2ccc(=O)[nH]c2=O)O1` [PACIDAMYCIN D], the MIC is 64 µg/mL (≈ 89.9 µM) with Pseudomonas aeruginosa [1], 16 µg/mL (≈ 22.5 µM) with Pseudomonas aeruginosa [2], 16 µg/mL (≈ 22.5 µM) against Pseudomonas aeruginosa [3] and 16 µg/mL (≈ 22.5 µM) in the test with Pseudomonas aeruginosa [5]. The IC50 in test [4] was 22 nM.

The MIC is the lowest concentration found to suppress growth. The low end stands for inhibition by little substance, the high end for a need for much substance. One may read the IC50 as the concentration that gives 50% inhibition.
